Data published in ChEMBL document CHEMBL4400512, “Searching for new agents active against Candida albicans biofilm: A series of indole derivatives, design, synthesis and biological evaluation” (Eur J Med Chem, 2019).
Converted amounts (≈) assume the structure as drawn.

Key:
[1] = test system: Candida albicans; experiment: Antifungal activity against planktonic form of Candida albicans ATCC 10231 by broth microdilution method; format: organism-based; settings: in vitro
In short: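 CLSI M27-A3 broth microdilution. Cells grown on Sabouraud dextrose agar at 35°C for 24 h; final inoculum 1×10^3–5×10^3 cells/mL. Compounds from DMSO stocks, final DMSO below 1%, final range 256–0.25 µg/mL. Controls were DMSO 1% and fluconazole reference. MIC50 is the lowest concentration giving ≥50% growth inhibition. Three independent experiments in duplicate; median reported.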

[2] = test system: Candida albicans; experiment: Antibiofilm activity against Candida albicans ATCC 10231 assessed as inhibition of mature biofilm formation by XTT reduction assay; format: functional
In short: (§1)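 Biofilm assay after Pierce et al., with compound applied either during biofilm formation or to 24 h pre-formed (mature) biofilm. Read-out is metabolic activity of cells in the biofilm by XTT reduction. BMIC50 is the lowest concentration giving a 50% drop relative to untreated growth control. Tested in triplicate, at least two experiments on separate dates; median reported.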

[3] = test system: Candida albicans; experiment: Antibiofilm activity against Candida albicans ATCC 10231 assessed as inhibition of biofilm formation by XTT reduction assay; format: functional; in short: as §1
[4] = Toxicity in Galleria mellonella larvae assessed as larval survival at 500 ug/ml after 48 hrs relative to control
In short: (§2)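 Ten healthy larvae per group, stored at 15°C in the dark. Each got a 20 µL injection into the haemocoel via the last left proleg, with compound freshly made in sterile water containing <1% v/v DMSO. Larvae were incubated at 30°C and survival scored every 24 h; death was no movement on stimulation plus cuticle discolouration. Controls were untreated, pierced-only and vehicle. Mean % survival of two independent experiments.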

[5] = Toxicity in Galleria mellonella larvae assessed as larval survival at 10 ug/ml after 48 hrs relative to control; in short: as §2
[6] = test system: Candida albicans; experiment: Antifungal activity against planktonic form of Candida albicans PMC 1082 by broth microdilution method; format: organism-based; settings: in vitro
In short: (§3)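 Broth microdilution per CLSI M27-A3 and M27-S4. Strains were grown on Sabouraud dextrose agar at 35°C for 24 h. Final inoculum 1×10^3–5×10^3 cells/mL. Compounds were dissolved in DMSO (final <1%); 1% DMSO served as control. Final range 256–0.25 µg/mL. MIC50 is the lowest concentration giving ≥50% growth inhibition. Three independent experiments in duplicate, median; fluconazole as reference.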

[7] = Toxicity in Galleria mellonella larvae assessed as larval survival at 100 ug/ml after 72 hrs relative to control; in short: as §2
[8] = Toxicity in Galleria mellonella larvae assessed as larval survival at 10 ug/ml after 24 hrs relative to control; in short: as §2
[9] = Toxicity in Galleria mellonella larvae assessed as larval survival at 50 ug/ml after 48 hrs relative to control; in short: as §2
[10] = Toxicity in Galleria mellonella larvae assessed as larval survival at 100 ug/ml after 48 hrs relative to control; in short: as §2
[11] = test system: Candida albicans; experiment: Antibiofilm activity against Candida albicans PMC 1082 assessed as inhibition of mature biofilm formation by XTT reduction assay; format: functional
In short: (§4)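 Biofilm method of Pierce et al. Biofilms were treated either during formation or once mature (24 h preformed). Metabolic activity of the cells within the biofilm was read by XTT reduction. BMIC50 is the lowest concentration giving a 50% drop in metabolic activity versus the untreated growth control. At least two experiments on separate dates, triplicate, reported as median.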

[12] = test system: Candida albicans; experiment: Antibiofilm activity against Candida albicans PMC 1042 assessed as inhibition of biofilm formation by XTT reduction assay; format: functional; in short: as §4
[13] = test system: Candida albicans; experiment: Antibiofilm activity against Candida albicans PMC 1082 assessed as inhibition of biofilm formation by XTT reduction assay; format: functional; in short: as §4
[14] = Toxicity in Galleria mellonella larvae assessed as larval survival at 5 ug/ml after 24 hrs relative to control; in short: as §2
[15] = Toxicity in Galleria mellonella larvae assessed as larval survival at 5 ug/ml after 48 hrs relative to control; in short: as §2
[16] = Toxicity in Galleria mellonella larvae assessed as larval survival at 10 ug/ml after 72 hrs relative to control; in short: as §2
[17] = test system: Candida albicans; experiment: Antifungal activity against planktonic form of Candida albicans PMC 1042 by broth microdilution method; format: organism-based; settings: in vitro; in short: as §3
[18] = test system: Candida albicans; experiment: Antibiofilm activity against Candida albicans PMC 1042 assessed as inhibition of mature biofilm formation by XTT reduction assay; format: functional; in short: as §4
[19] = Toxicity in Galleria mellonella larvae assessed as larval survival at 50 ug/ml after 24 hrs relative to control; in short: as §2
[20] = test system: Candida albicans; experiment: Antifungal activity against planktonic form of Candida albicans ATCC 10261 by broth microdilution method; format: organism-based; settings: in vitro; in short: as §3
[21] = Toxicity in Galleria mellonella larvae assessed as larval survival at 500 ug/ml after 24 hrs relative to control; in short: as §2
[22] = Toxicity in Galleria mellonella larvae assessed as larval survival at 50 ug/ml after 72 hrs relative to control; in short: as §2
[23] = test system: Candida albicans; experiment: Antibiofilm activity against Candida albicans ATCC 10261 assessed as inhibition of mature biofilm formation by XTT reduction assay; format: functional; in short: as §4
[24] = test system: Candida albicans; experiment: Antibiofilm activity against Candida albicans ATCC 10261 assessed as inhibition of biofilm formation by XTT reduction assay; format: functional; in short: as §4
[25] = Toxicity in Galleria mellonella larvae assessed as larval survival at 500 ug/ml after 72 hrs relative to control; in short: as §2
[26] = Toxicity in Galleria mellonella larvae assessed as larval survival at 100 ug/ml after 24 hrs relative to control; in short: as §2
[27] = Toxicity in Galleria mellonella larvae assessed as larval survival at 5 ug/ml after 72 hrs relative to control; in short: as §2

Structure (SMILES): c1ccc(CNCCc2c[nH]c3ccccc23)cc1
- MIC50 [1]: > 128 µg/mL
- MBIC50 [2]: 32 µg/mL
- MBIC50 [3]: 32 µg/mL

Structure (SMILES): Brc1ccc(CNCCc2c[nH]c3ccccc23)cc1
- survival at 48 h [4]: 100%
- survival at 48 h [5]: 100%
- MIC50 [6]: 32 µg/mL (≈ 97.2 µM)
- survival at 72 h [7]: 100%
- survival at 24 h [8]: 100%
- survival at 48 h [9]: 100%
- survival at 48 h [10]: 100%
- MBIC50 [11]: 4 µg/mL
- MBIC50 [12]: 8 µg/mL
- MBIC50 [13]: 8 µg/mL
- survival at 24 h [14]: 100%
- survival at 48 h [15]: 100%
- MIC50 [1]: 64 µg/mL (≈ 194 µM)
- survival at 72 h [16]: 100%
- MIC50 [17]: 16 µg/mL (≈ 48.6 µM)
- MBIC50 [2]: 8 µg/mL
- MBIC50 [18]: 2 µg/mL
- survival at 24 h [19]: 100%
- MIC50 [20]: 32 µg/mL (≈ 97.2 µM)
- survival at 24 h [21]: 100%
- survival at 72 h [22]: 100%
- MBIC50 [3]: 8 µg/mL
- MBIC50 [23]: 8 µg/mL
- MBIC50 [24]: 8 µg/mL
- survival at 72 h [25]: 100%
- survival at 24 h [26]: 100%
- survival at 72 h [27]: 100%

Structure (SMILES): O=C(NCCc1c[nH]c2ccccc12)c1ccccc1
- MIC50 [1]: > 128 µg/mL
- MBIC50 [2]: 32 µg/mL
- MBIC50 [3]: 32 µg/mL

Structure (SMILES): O=[N+]([O-])c1ccc(/C=C/CNCCc2c[nH]c3ccccc23)cc1
- MIC50 [1]: > 128 µg/mL
- MBIC50 [2]: >128 µg/mL
- MBIC50 [3]: 8 µg/mL

Structure (SMILES): OC(Cn1cncn1)(Cn1cncn1)c1ccc(F)cc1F [FLUCONAZOLE]
- MIC50 [6]: 0.125 µg/mL (≈ 0.408 µM)
- MBIC50 [11]: >64 µg/mL
- MBIC50 [12]: >64 µg/mL
- MBIC50 [13]: >64 µg/mL
- MIC50 [1]: 0.5 µg/mL (≈ 1.63 µM)
- MIC50 [17]: 8 µg/mL (≈ 26.1 µM)
- MBIC50 [2]: >128 µg/mL
- MBIC50 [18]: >64 µg/mL
- MIC50 [20]: 2 µg/mL (≈ 6.53 µM)
- MBIC50 [3]: 128 µg/mL
- MBIC50 [23]: >64 µg/mL
- MBIC50 [24]: >64 µg/mL

Structure (SMILES): Brc1cccc(CNCCc2c[nH]c3ccccc23)c1
- MIC50 [1]: 64 µg/mL (≈ 194 µM)
- MBIC50 [2]: 32 µg/mL
- MBIC50 [3]: 4 µg/mL

Structure (SMILES): O=[N+]([O-])c1cccc(Cl)c1CNCCc1c[nH]c2ccccc12
- MIC50 [1]: > 128 µg/mL
- MBIC50 [2]: 8 µg/mL
- MBIC50 [3]: 16 µg/mL

Structure (SMILES): O=[N+]([O-])c1ccc(CNCCc2c[nH]c3ccccc23)o1
- MIC50 [1]: > 128 µg/mL
- MBIC50 [2]: 16 µg/mL
- MBIC50 [3]: 16 µg/mL

Structure (SMILES): NCCc1c[nH]c2ccccc12 [TRYPTAMINE]
- MIC50 [1]: > 128 µg/mL
- MBIC50 [2]: >128 µg/mL
- MBIC50 [3]: 128 µg/mL

Structure (SMILES): O=[N+]([O-])c1ccc(CNCCc2c[nH]c3ccccc23)cc1
- MIC50 [1]: > 128 µg/mL
- MBIC50 [2]: 32 µg/mL
- MBIC50 [3]: 32 µg/mL

Structure (SMILES): COc1ccc(CNCCc2c[nH]c3ccccc23)cc1[N+](=O)[O-]
- MIC50 [1]: > 128 µg/mL
- MBIC50 [2]: 32 µg/mL
- MBIC50 [3]: 128 µg/mL
